# From ChEMBL document CHEMBL4689842, “EUbOPEN Chemogenomics Library wave 1” (2021)
# How the values were obtained:
# Type in all cases: toxicity, cell-based
# [1] = tested on: Fibroblast; assay: Multiplex assay against human fibroblast
# How it was run: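 Live cells carried four stains from seeding: Hoechst33342, BioTracker Green Microtubule Cytoskeleton Dye, MitoTracker Red and Annexin V Alexa Fluor 680. They were imaged on a CQ1 microscope at 37°C and 5% CO2 after compound addition. Using CellPathfinder machine-learning gating, cells were split into Hoechst high-intensity objects or normal cells, normal cells into healthy, pyknosed or fragmented nuclei, and pyknosed cells into mitotic or apoptotic; tubulin, mitochondrial-mass and membrane-permeability phenotypes are per cents of healthy-nucleus cells.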
# [2] = tested on: HEK-293T; assay: Incucyte cell viability with HEK293T; settings: human, 10 µM, compound concentration 10 uM; note: filed as whole numbers so only -1 and 0 and 1 occur
# [3] = tested on: Fibroblast; assay: Incucyte cell viability with human fibroblast; settings: 10 µM, compound concentration 10 uM; note: filed as whole numbers so only -1 and 0 and 1 occur
# [4] = tested on: U2OS; assay: Incucyte cell viability with U2OS; settings: human, 10 µM, compound concentration 10 uM; note: filed as whole numbers so only -1 and 0 and 1 occur
# [5] = 12 h, 1 µM, compound concentration 1 uM, replicate 1
# [6] = 12 h, 1 µM, compound concentration 1 uM, replicate 2
# [7] = 12 h, 10 µM, compound concentration 10 uM, replicate 1
# [8] = 12 h, 10 µM, compound concentration 10 uM, replicate 2
# [9] = 24 h, 1 µM, compound concentration 1 uM, replicate 1
# [10] = 24 h, 1 µM, compound concentration 1 uM, replicate 2
# [11] = 24 h, 10 µM, compound concentration 10 uM, replicate 1
# [12] = 24 h, 10 µM, compound concentration 10 uM, replicate 2
# [13] = 48 h, 1 µM, compound concentration 1 uM, replicate 1
# [14] = 48 h, 1 µM, compound concentration 1 uM, replicate 2
# [15] = 48 h, 10 µM, compound concentration 10 uM, replicate 1
# [16] = 48 h, 10 µM, compound concentration 10 uM, replicate 2
# [17] = 18 h, replicate number 1, timepoint 18 hours
# [18] = 24 h, replicate number 1, timepoint 24 hours
# [19] = 0 h, replicate number 2, timepoint 0 hours
smiles,measurement,setting,value
N#CCNC(=O)c1ccc(-c2ccnc(Nc3ccc(N4CCOCC4)cc3)n2)cc1 [MOMELOTINIB],Population Apoptotic (%),[1]; [5],64%
same,Population Fragmented Nuclei (%),[1]; [5],26%
same,Population Healthy Nuclei (%),[1]; [5],40%
same,Population Hoechst High Intensity Objects (%),[1]; [5],11%
same,Population Membrane Permeable-Phenotype (%),[1]; [5],30%
same,Population Mitochondria Different-Phenotype (%),[1]; [5],4%
same,Population Mitotic Cells (%),[1]; [5],35%
same,Population Normal (%),[1]; [5],88%
same,Population Pyknosed Nuclei (%),[1]; [5],33%
same,Population Tubulin-Different-Phenotype (%),[1]; [5],21%
same,Total Cell Count,[1]; [5],117
same,Population Apoptotic (%),[1]; [6],60%
same,Population Fragmented Nuclei (%),[1]; [6],1%
same,Population Healthy Nuclei (%),[1]; [6],88%
same,Population Hoechst High Intensity Objects (%),[1]; [6],8%
same,Population Membrane Permeable-Phenotype (%),[1]; [6],2%
same,Population Mitochondria Different-Phenotype (%),[1]; [6],13%
same,Population Mitotic Cells (%),[1]; [6],40%
same,Population Normal (%),[1]; [6],91%
same,Population Pyknosed Nuclei (%),[1]; [6],9%
same,Population Tubulin-Different-Phenotype (%),[1]; [6],11%
same,Total Cell Count,[1]; [6],3119
same,Population Apoptotic (%),[1]; [7],63%
same,Population Fragmented Nuclei (%),[1]; [7],40%
same,Population Healthy Nuclei (%),[1]; [7],28%
same,Population Hoechst High Intensity Objects (%),[1]; [7],13%
same,Population Membrane Permeable-Phenotype (%),[1]; [7],16%
same,Population Mitochondria Different-Phenotype (%),[1]; [7],10%
same,Population Mitotic Cells (%),[1]; [7],36%
same,Population Normal (%),[1]; [7],86%
same,Population Pyknosed Nuclei (%),[1]; [7],31%
same,Population Tubulin-Different-Phenotype (%),[1]; [7],45%
same,Total Cell Count,[1]; [7],153
same,Population Apoptotic (%),[1]; [8],13%
same,Population Fragmented Nuclei (%),[1]; [8],27%
same,Population Healthy Nuclei (%),[1]; [8],47%
same,Population Hoechst High Intensity Objects (%),[1]; [8],10%
same,Population Membrane Permeable-Phenotype (%),[1]; [8],0%
same,Population Mitochondria Different-Phenotype (%),[1]; [8],6%
same,Population Mitotic Cells (%),[1]; [8],86%
same,Population Normal (%),[1]; [8],89%
same,Population Pyknosed Nuclei (%),[1]; [8],24%
same,Population Tubulin-Different-Phenotype (%),[1]; [8],6%
same,Total Cell Count,[1]; [8],56
same,Population Apoptotic (%),[1]; [9],56%
same,Population Fragmented Nuclei (%),[1]; [9],26%
same,Population Healthy Nuclei (%),[1]; [9],52%
same,Population Hoechst High Intensity Objects (%),[1]; [9],11%
same,Population Membrane Permeable-Phenotype (%),[1]; [9],27%
same,Population Mitochondria Different-Phenotype (%),[1]; [9],0%
same,Population Mitotic Cells (%),[1]; [9],43%
same,Population Normal (%),[1]; [9],88%
same,Population Pyknosed Nuclei (%),[1]; [9],20%
same,Population Tubulin-Different-Phenotype (%),[1]; [9],18%
same,Total Cell Count,[1]; [9],127
same,Population Apoptotic (%),[1]; [10],66%
same,Population Fragmented Nuclei (%),[1]; [10],7%
same,Population Healthy Nuclei (%),[1]; [10],86%
same,Population Hoechst High Intensity Objects (%),[1]; [10],10%
same,Population Membrane Permeable-Phenotype (%),[1]; [10],6%
same,Population Mitochondria Different-Phenotype (%),[1]; [10],15%
same,Population Mitotic Cells (%),[1]; [10],33%
same,Population Normal (%),[1]; [10],89%
same,Population Pyknosed Nuclei (%),[1]; [10],5%
same,Population Tubulin-Different-Phenotype (%),[1]; [10],8%
same,Total Cell Count,[1]; [10],3108
same,Population Apoptotic (%),[1]; [11],48%
same,Population Fragmented Nuclei (%),[1]; [11],39%
same,Population Healthy Nuclei (%),[1]; [11],37%
same,Population Hoechst High Intensity Objects (%),[1]; [11],14%
same,Population Membrane Permeable-Phenotype (%),[1]; [11],29%
same,Population Mitochondria Different-Phenotype (%),[1]; [11],12%
same,Population Mitotic Cells (%),[1]; [11],51%
same,Population Normal (%),[1]; [11],85%
same,Population Pyknosed Nuclei (%),[1]; [11],23%
same,Population Tubulin-Different-Phenotype (%),[1]; [11],46%
same,Total Cell Count,[1]; [11],147
same,Population Apoptotic (%),[1]; [12],45%
same,Population Fragmented Nuclei (%),[1]; [12],31%
same,Population Healthy Nuclei (%),[1]; [12],52%
same,Population Hoechst High Intensity Objects (%),[1]; [12],5%
same,Population Membrane Permeable-Phenotype (%),[1]; [12],28%
same,Population Mitochondria Different-Phenotype (%),[1]; [12],34%
same,Population Mitotic Cells (%),[1]; [12],54%
same,Population Normal (%),[1]; [12],94%
same,Population Pyknosed Nuclei (%),[1]; [12],16%
same,Population Tubulin-Different-Phenotype (%),[1]; [12],14%
same,Total Cell Count,[1]; [12],59
same,Population Apoptotic (%),[1]; [13],44%
same,Population Fragmented Nuclei (%),[1]; [13],34%
same,Population Healthy Nuclei (%),[1]; [13],57%
same,Population Hoechst High Intensity Objects (%),[1]; [13],16%
same,Population Membrane Permeable-Phenotype (%),[1]; [13],16%
same,Population Mitochondria Different-Phenotype (%),[1]; [13],1%
same,Population Mitotic Cells (%),[1]; [13],55%
same,Population Normal (%),[1]; [13],83%
same,Population Pyknosed Nuclei (%),[1]; [13],8%
same,Population Tubulin-Different-Phenotype (%),[1]; [13],17%
same,Total Cell Count,[1]; [13],129
same,Population Apoptotic (%),[1]; [14],80%
same,Population Fragmented Nuclei (%),[1]; [14],33%
same,Population Healthy Nuclei (%),[1]; [14],61%
same,Population Hoechst High Intensity Objects (%),[1]; [14],15%
same,Population Membrane Permeable-Phenotype (%),[1]; [14],4%
same,Population Mitotic Cells (%),[1]; [14],20%
same,Population Normal (%),[1]; [14],84%
same,Population Pyknosed Nuclei (%),[1]; [14],5%
same,Population Tubulin-Different-Phenotype (%),[1]; [14],21%
same,Total Cell Count,[1]; [14],117
same,Population Apoptotic (%),[1]; [15],60%
same,Population Fragmented Nuclei (%),[1]; [15],47%
same,Population Healthy Nuclei (%),[1]; [15],40%
same,Population Hoechst High Intensity Objects (%),[1]; [15],14%
same,Population Membrane Permeable-Phenotype (%),[1]; [15],25%
same,Population Mitochondria Different-Phenotype (%),[1]; [15],9%
same,Population Mitotic Cells (%),[1]; [15],40%
same,Population Normal (%),[1]; [15],85%
same,Population Pyknosed Nuclei (%),[1]; [15],11%
same,Population Tubulin-Different-Phenotype (%),[1]; [15],37%
same,Total Cell Count,[1]; [15],155
same,Population Apoptotic (%),[1]; [16],50%
same,Population Fragmented Nuclei (%),[1]; [16],52%
same,Population Hoechst High Intensity Objects (%),[1]; [16],8%
same,Population Membrane Permeable-Phenotype (%),[1]; [16],11%
same,Population Mitochondria Different-Phenotype (%),[1]; [16],1%
same,Population Mitotic Cells (%),[1]; [16],50%
same,Population Normal (%),[1]; [16],91%
same,Population Pyknosed Nuclei (%),[1]; [16],6%
same,Population Tubulin-Different-Phenotype (%),[1]; [16],58%
same,Total Cell Count,[1]; [16],162
same,Growth Rate,"[2]; 0 h, replicate number 1, timepoint 0 hours",0
same,Growth Rate,[2]; [17],0
same,Growth Rate,"[2]; 18 h, replicate number 2, timepoint 18 hours",1
same,Growth Rate,[2]; [18],0
same,Growth Rate,[3]; [19],0
same,Growth Rate,[3]; [18],1
same,Growth Rate,[4]; [19],1
same,Growth Rate,"[4]; 12 h, replicate number 1, timepoint 12 hours",1
same,Growth Rate,[4]; [17],0
same,Growth Rate,[4]; [18],0
